From ChEMBL document CHEMBL1949580, “Multi-component synthesis and in vitro and in vivo anticancer activity of novel arylmethylene bis-isoxazolo[4,5-b]pyridine-N-oxides” (Eur J Med Chem, 2012)
Converted amounts (≈) assume the structure as drawn.

Columns and labels:
[1] = Anticancer activity against […] xenografted in Swiss albino mouse liquid tumor model assessed as increase in host lifespan at 5 mg/kg, ip qd for 9 days measured after 14 days; format: functional, Ehrlich; conditions: route intraperitoneal
Mus musculus [2] = experiment: Toxicity in human EAC cells xenografted Swiss albino mouse liquid tumor model assessed as change in neutrophil cell count at 10 mg/kg, ip qd for 9 days (reference value: 73 +/- 1.25 %); format: organism-based, Ehrlich; parameters: dose 10 mg/kg, route intraperitoneal; conditions: in vivo, 216 h
MCF7 = experiment: Cytotoxicity against human MCF7 cells after 48 hrs by MTT assay; format: functional, cell-based; conditions: MCF7, 48 h
Summary of the method: (§1)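 Cells in medium with 10% FBS, 5% CO₂, 37 °C, seeded from a 1 × 10⁵ cells/mL suspension. Test solutions from DMSO stocks (final <1% DMSO) added after 24 h. Exposure 48 h, then MTT 2.5 mg/mL for 2 h, formazan dissolved in DMSO, read at 490 nm. IC₅₀ is 50% OD reduction versus untreated, from dose-response curves. Mean of three independent determinations.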

Mus musculus [3] = experiment: Toxicity in human EAC cells xenografted Swiss albino mouse liquid tumor model assessed as change in monocytes cell count at 10 mg/kg, ip qd for 9 days (reference value: 2.4 +/- 0.12 %); format: organism-based, Ehrlich; parameters: dose 10 mg/kg, route intraperitoneal; conditions: in vivo, 216 h
[4] = Anticancer activity against […] xenografted in Swiss albino mouse liquid tumor model assessed as host survival at 10 mg/kg, ip qd for 9 days (reference value: 13.7 +/- 0.03 days); format: functional, Ehrlich; conditions: route intraperitoneal
[5] = Anticancer activity against […] xenografted in Swiss albino mouse liquid tumor model assessed as packed cell volume at 10 mg/kg, ip qd for 9 days measured after 14 days by trypan blue staining (reference value: 2.75 +/- 0.49 mm); format: functional, Ehrlich; conditions: route intraperitoneal
Summary of the method: (§2)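 EAC cells (0.2 mL of 2 × 10⁶ cells/mouse) injected ip on day 0. Daily ip dosing began 24 h later. Ten mice per group. Tumor volume, packed cell volume and viable tumor cell count read by Trypan blue method, alongside body weight. Values are mean ± SEM versus tumor control. Cisplatin 5 mg/kg served as the positive control.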

[6] = Anticancer activity against […] xenografted in Swiss albino mouse liquid tumor model assessed as increase in host lifespan at 10 mg/kg, ip qd for 9 days measured after 14 days; format: functional, Ehrlich; conditions: route intraperitoneal
Mus musculus [7] = experiment: Toxicity in […] xenografted Swiss albino mouse liquid tumor model assessed as change WBC cell count at 10 mg/kg, ip qd for 9 days (reference value: 20.6 +/- 0.545 10^3/mm3); format: organism-based, Ehrlich; parameters: dose 10 mg/kg, route intraperitoneal; conditions: in vivo, 216 h
[8] = Antitumor activity against […] xenografted in Swiss albino mouse liquid tumor model assessed as change in body weight at 5 mg/kg, ip qd for 9 days measured after 14 days (reference value: 12.2 +/- 0.75 g); format: functional, Ehrlich; conditions: route intraperitoneal; summary of the method: as §2
Mus musculus [9] = experiment: Toxicity in human EAC cells xenografted Swiss albino mouse liquid tumor model assessed as change hemoglobin level at 5 mg/kg, ip qd for 9 days (reference value: 5.75 +/- 0.655 mg); format: organism-based, Ehrlich; parameters: dose 5 mg/kg, route intraperitoneal; conditions: in vivo, 216 h
Mus musculus [10] = experiment: Toxicity in human EAC cells xenografted Swiss albino mouse liquid tumor model assessed as change in RBC cell count at 5 mg/kg, ip qd for 9 days (reference value: 2.74 +/- 0.081 million/mm3); format: organism-based, Ehrlich; parameters: dose 5 mg/kg, route intraperitoneal; conditions: in vivo, 216 h
[11] = Anticancer activity against […] xenografted in Swiss albino mouse liquid tumor model assessed as tumor volume at 5 mg/kg, ip qd for 9 days measured after 14 days (reference value: 12.1 +/- 0.89 mL); format: functional, Ehrlich; conditions: route intraperitoneal; summary of the method: as §2
[12] = Anticancer activity against […] xenografted in Swiss albino mouse liquid tumor model assessed as host survival at 5 mg/kg, ip qd for 9 days (reference value: 13.7 +/- 0.03 days); format: functional, Ehrlich; conditions: route intraperitoneal
[13] = Cytotoxicity against […] after 48 hrs by MTT assay; format: functional, cell-based; conditions: Mus musculus, Ehrlich; summary of the method: as §1
Mus musculus [14] = experiment: Toxicity in human EAC cells xenografted Swiss albino mouse liquid tumor model assessed as change in RBC cell count at 10 mg/kg, ip qd for 9 days (reference value: 2.74 +/- 0.081 million/mm3); format: organism-based, Ehrlich; parameters: dose 10 mg/kg, route intraperitoneal; conditions: in vivo, 216 h
Mus musculus [15] = experiment: Toxicity in human EAC cells xenografted Swiss albino mouse liquid tumor model assessed as change in neutrophil cell count at 5 mg/kg, ip qd for 9 days (reference value: 73 +/- 1.25 %); format: organism-based, Ehrlich; parameters: dose 5 mg/kg, route intraperitoneal; conditions: in vivo, 216 h
HeLa = experiment: Cytotoxicity against human HeLa cells after 48 hrs by MTT assay; format: functional, cell-based; summary of the method: as §1
[16] = Antitumor activity against […] xenografted in Swiss albino mouse liquid tumor model assessed as change in body weight at 10 mg/kg, ip qd for 9 days measured after 14 days (reference value: 12.2 +/- 0.75 g); format: functional, Ehrlich; conditions: route intraperitoneal; summary of the method: as §2
[17] = Anticancer activity against […] xenografted in Swiss albino mouse liquid tumor model assessed as packed cell volume at 5 mg/kg, ip qd for 9 days measured after 14 days by trypan blue staining (reference value: 2.75 +/- 0.49 mm); format: functional, Ehrlich; conditions: route intraperitoneal; summary of the method: as §2
[18] = Anticancer activity against […] xenografted in Swiss albino mouse liquid tumor model assessed as viable tumor cells per 10^7 cells at 10 mg/kg, ip qd for 9 days measured after 14 days by trypan blue staining (reference value: 6.39 +/- 0.51 10^7/mL); format: functional, Ehrlich; conditions: route intraperitoneal; summary of the method: as §2
Mus musculus [19] = experiment: Toxicity in […] xenografted Swiss albino mouse liquid tumor model assessed as change WBC cell count at 5 mg/kg, ip qd for 9 days (reference value: 20.6 +/- 0.545 10^3/mm3); format: organism-based, Ehrlich; parameters: dose 5 mg/kg, route intraperitoneal; conditions: in vivo, 216 h
Mus musculus [20] = experiment: Toxicity in […] xenografted Swiss albino mouse liquid tumor model assessed as change in monocytes cell count at 5 mg/kg, ip qd for 9 days (reference value: 2.4 +/- 0.12 %); format: organism-based, Ehrlich; parameters: dose 5 mg/kg, route intraperitoneal; conditions: in vivo, 216 h
[21] = Anticancer activity against […] xenografted in Swiss albino mouse liquid tumor model assessed as viable tumor cells per 10^7 cells at 5 mg/kg, ip qd for 9 days measured after 14 days by trypan blue staining (reference value: 6.39 +/- 0.51 10^7/mL); format: functional, Ehrlich; conditions: route intraperitoneal; summary of the method: as §2
Mus musculus [22] = experiment: Toxicity in human EAC cells xenografted Swiss albino mouse liquid tumor model assessed as change in lymphocyte cell count at 5 mg/kg, ip qd for 9 days (reference value: 23 +/- 0.567 %); format: organism-based, Ehrlich; parameters: dose 5 mg/kg, route intraperitoneal; conditions: in vivo, 216 h
Mus musculus [23] = experiment: Toxicity in human EAC cells xenografted Swiss albino mouse liquid tumor model assessed as change in lymphocyte cell count at 10 mg/kg, ip qd for 9 days (reference value: 23 +/- 0.567 %); format: organism-based, Ehrlich; parameters: dose 10 mg/kg, route intraperitoneal; conditions: in vivo, 216 h
[24] = Anticancer activity against […] xenografted in Swiss albino mouse liquid tumor model assessed as tumor volume at 10 mg/kg, ip qd for 9 days measured after 14 days (reference value: 12.1 +/- 0.89 mL); format: functional, Ehrlich; conditions: route intraperitoneal; summary of the method: as §2
Mus musculus [25] = experiment: Toxicity in […] xenografted Swiss albino mouse liquid tumor model assessed as change hemoglobin level at 10 mg/kg, ip qd for 9 days (reference value: 5.75 +/- 0.655 mg); format: organism-based, Ehrlich; parameters: dose 10 mg/kg, route intraperitoneal; conditions: in vivo, 216 h

Cc1noc2c(C(c3ccccc3)c3c(-c4ccccc4)c[n+]([O-])c4c(C)noc34)c(-c3ccccc3)c[n+]([O-])c12
Activity [1]: 19.7% | Activity (Mus musculus [2]): 39% | IC50 (MCF7): 31.9 µg/mL (≈ 59 µM) | Activity (Mus musculus [3]): 1.6% | MST [4]: 22.1 days | Activity [5]: 0.94 mm | Activity [6]: 61.31% | Activity (Mus musculus [7]): 13.92 ×10³ /mm3 | Activity [8]: 10.41 g | Activity (Mus musculus [9]): 8.08 mg | Activity (Mus musculus [10]): 3.02 million/mm3 | Activity [11]: 7.61 mL | MST [12]: 16.4 days | IC50 [13]: 26.6 µg/mL (≈ 49.2 µM) | Activity (Mus musculus [14]): 3.88 million/mm3 | Activity (Mus musculus [15]): 54% | IC50 (HeLa): 28.6 µg/mL (≈ 52.9 µM) | Activity [16]: 7.7 g | Activity [17]: 1.25 mm | Activity [18]: 3.27 ×10⁷ /ml | Activity (Mus musculus [19]): 18.48 ×10³ /mm3 | Activity (Mus musculus [20]): 2% | Activity [21]: 4.05 ×10⁷ /ml | Activity (Mus musculus [22]): 31% | Activity (Mus musculus [23]): 49% | Activity [24]: 4.5 mL | Activity (Mus musculus [25]): 9.3 mg

Cc1noc2c(C(c3ccccc3Cl)c3c(-c4ccccc4)c[n+]([O-])c4c(C)noc34)c(-c3ccccc3)c[n+]([O-])c12
IC50 (MCF7): 72.1 µg/mL (≈ 125 µM) | IC50 [13]: 70.4 µg/mL (≈ 122 µM) | IC50 (HeLa): 79 µg/mL (≈ 137 µM)

Cc1ccc(-c2c[n+]([O-])c3c(C)noc3c2C(c2ccccc2)c2c(-c3ccc(C)cc3)c[n+]([O-])c3c(C)noc23)cc1
IC50 (MCF7): 44.3 µg/mL (≈ 77.9 µM) | IC50 [13]: 48.4 µg/mL (≈ 85.2 µM) | IC50 (HeLa): 42 µg/mL (≈ 73.9 µM)

COc1ccc(-c2c[n+]([O-])c3c(C)noc3c2C(c2ccccc2)c2c(-c3ccc(OC)cc3)c[n+]([O-])c3c(C)noc23)cc1
IC50 (MCF7): 46 µg/mL (≈ 76.5 µM) | IC50 [13]: 41.7 µg/mL (≈ 69.4 µM) | IC50 (HeLa): 47.9 µg/mL (≈ 79.8 µM)

Cc1noc2c(C(c3ccccc3)c3c(-c4ccccc4O)c[n+]([O-])c4c(C)noc34)c(-c3ccccc3O)c[n+]([O-])c12
Activity [1]: 8.02% | Activity (Mus musculus [2]): 51% | IC50 (MCF7): 33.5 µg/mL (≈ 58.6 µM) | Activity (Mus musculus [3]): 1.9% | MST [4]: 18 days | Activity [5]: 1.69 mm | Activity [6]: 31.38% | Activity (Mus musculus [7]): 18.8 ×10³ /mm3 | Activity [8]: 11 g | Activity (Mus musculus [9]): 5.96 mg | Activity (Mus musculus [10]): 2.72 million/mm3 | Activity [11]: 10.69 mL | MST [12]: 14.8 days | IC50 [13]: 36.3 µg/mL (≈ 63.4 µM) | Activity (Mus musculus [14]): 3.3 million/mm3 | Activity (Mus musculus [15]): 65% | IC50 (HeLa): 32.8 µg/mL (≈ 57.3 µM) | Activity [16]: 8.89 g | Activity [17]: 2.13 mm | Activity [18]: 4.07 ×10⁷ /ml | Activity (Mus musculus [19]): 19.9 ×10³ /mm3 | Activity (Mus musculus [20]): 2.3% | Activity [21]: 5.21 ×10⁷ /ml | Activity (Mus musculus [22]): 26% | Activity (Mus musculus [23]): 40% | Activity [24]: 8.29 mL | Activity (Mus musculus [25]): 7.02 mg

Cc1noc2c(C(c3ccc(Cl)cc3)c3c(-c4ccccc4)c[n+]([O-])c4c(C)noc34)c(-c3ccccc3)c[n+]([O-])c12
IC50 (MCF7): 74.3 µg/mL (≈ 129 µM) | IC50 [13]: 60.6 µg/mL (≈ 105 µM) | IC50 (HeLa): 70.7 µg/mL (≈ 123 µM)

Cc1ccccc1C(c1c(-c2ccccc2)c[n+]([O-])c2c(C)noc12)c1c(-c2ccccc2)c[n+]([O-])c2c(C)noc12
IC50 (MCF7): 60.7 µg/mL (≈ 109 µM) | IC50 [13]: 65.1 µg/mL (≈ 117 µM) | IC50 (HeLa): 62.4 µg/mL (≈ 113 µM)

Cc1noc2c(C(c3ccccc3)c3c(-c4ccc([N+](=O)[O-])cc4)c[n+]([O-])c4c(C)noc34)c(-c3ccc([N+](=O)[O-])cc3)c[n+]([O-])c12
IC50 (MCF7): 76.2 µg/mL (≈ 121 µM) | IC50 [13]: 75.5 µg/mL (≈ 120 µM) | IC50 (HeLa): 80 µg/mL (≈ 127 µM)

Cc1noc2c(C(c3ccccc3)c3c(-c4ccc(Cl)cc4)c[n+]([O-])c4c(C)noc34)c(-c3ccc(Cl)cc3)c[n+]([O-])c12
IC50 (MCF7): 79 µg/mL (≈ 130 µM) | IC50 [13]: 78.3 µg/mL (≈ 129 µM) | IC50 (HeLa): 70.2 µg/mL (≈ 115 µM)

COc1ccccc1C(c1c(-c2ccccc2)c[n+]([O-])c2c(C)noc12)c1c(-c2ccccc2)c[n+]([O-])c2c(C)noc12
IC50 (MCF7): 57.3 µg/mL (≈ 101 µM) | IC50 [13]: 51.8 µg/mL (≈ 90.9 µM) | IC50 (HeLa): 65.5 µg/mL (≈ 115 µM)
